The text below walks through data of ChEMBL document CHEMBL3797186, “Single Residue Substitutions That Confer Voltage-Gated Sodium Ion Channel Subtype Selectivity in the NaV1.7 Inhibitory Peptide GpTx-1” (J Med Chem, 2016).

The term IC50 denotes the concentration at which inhibition is half-maximal.

For this assay, the target named is Sodium channel protein type 5 subunit alpha (Homo sapiens, UniProt Q14524). Briefly: Inhibition of human Nav1.5 expressed in HEK293 cells assessed as inward peak current by ion-works quattro patch clamp electrophysiology method. The format is cell-based. The essentials: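 Stable HEK293 line expressing human NaV1.5, recorded by population patch clamp on the IonWorks Quattro.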

Positions of bridges follow the written chain, without caps; N, C: chain ends. Residues, ends and D or L forms follow the SMILES beside them.

Sequence of Sodium channel protein type 5 subunit alpha (Q14524 whole entry): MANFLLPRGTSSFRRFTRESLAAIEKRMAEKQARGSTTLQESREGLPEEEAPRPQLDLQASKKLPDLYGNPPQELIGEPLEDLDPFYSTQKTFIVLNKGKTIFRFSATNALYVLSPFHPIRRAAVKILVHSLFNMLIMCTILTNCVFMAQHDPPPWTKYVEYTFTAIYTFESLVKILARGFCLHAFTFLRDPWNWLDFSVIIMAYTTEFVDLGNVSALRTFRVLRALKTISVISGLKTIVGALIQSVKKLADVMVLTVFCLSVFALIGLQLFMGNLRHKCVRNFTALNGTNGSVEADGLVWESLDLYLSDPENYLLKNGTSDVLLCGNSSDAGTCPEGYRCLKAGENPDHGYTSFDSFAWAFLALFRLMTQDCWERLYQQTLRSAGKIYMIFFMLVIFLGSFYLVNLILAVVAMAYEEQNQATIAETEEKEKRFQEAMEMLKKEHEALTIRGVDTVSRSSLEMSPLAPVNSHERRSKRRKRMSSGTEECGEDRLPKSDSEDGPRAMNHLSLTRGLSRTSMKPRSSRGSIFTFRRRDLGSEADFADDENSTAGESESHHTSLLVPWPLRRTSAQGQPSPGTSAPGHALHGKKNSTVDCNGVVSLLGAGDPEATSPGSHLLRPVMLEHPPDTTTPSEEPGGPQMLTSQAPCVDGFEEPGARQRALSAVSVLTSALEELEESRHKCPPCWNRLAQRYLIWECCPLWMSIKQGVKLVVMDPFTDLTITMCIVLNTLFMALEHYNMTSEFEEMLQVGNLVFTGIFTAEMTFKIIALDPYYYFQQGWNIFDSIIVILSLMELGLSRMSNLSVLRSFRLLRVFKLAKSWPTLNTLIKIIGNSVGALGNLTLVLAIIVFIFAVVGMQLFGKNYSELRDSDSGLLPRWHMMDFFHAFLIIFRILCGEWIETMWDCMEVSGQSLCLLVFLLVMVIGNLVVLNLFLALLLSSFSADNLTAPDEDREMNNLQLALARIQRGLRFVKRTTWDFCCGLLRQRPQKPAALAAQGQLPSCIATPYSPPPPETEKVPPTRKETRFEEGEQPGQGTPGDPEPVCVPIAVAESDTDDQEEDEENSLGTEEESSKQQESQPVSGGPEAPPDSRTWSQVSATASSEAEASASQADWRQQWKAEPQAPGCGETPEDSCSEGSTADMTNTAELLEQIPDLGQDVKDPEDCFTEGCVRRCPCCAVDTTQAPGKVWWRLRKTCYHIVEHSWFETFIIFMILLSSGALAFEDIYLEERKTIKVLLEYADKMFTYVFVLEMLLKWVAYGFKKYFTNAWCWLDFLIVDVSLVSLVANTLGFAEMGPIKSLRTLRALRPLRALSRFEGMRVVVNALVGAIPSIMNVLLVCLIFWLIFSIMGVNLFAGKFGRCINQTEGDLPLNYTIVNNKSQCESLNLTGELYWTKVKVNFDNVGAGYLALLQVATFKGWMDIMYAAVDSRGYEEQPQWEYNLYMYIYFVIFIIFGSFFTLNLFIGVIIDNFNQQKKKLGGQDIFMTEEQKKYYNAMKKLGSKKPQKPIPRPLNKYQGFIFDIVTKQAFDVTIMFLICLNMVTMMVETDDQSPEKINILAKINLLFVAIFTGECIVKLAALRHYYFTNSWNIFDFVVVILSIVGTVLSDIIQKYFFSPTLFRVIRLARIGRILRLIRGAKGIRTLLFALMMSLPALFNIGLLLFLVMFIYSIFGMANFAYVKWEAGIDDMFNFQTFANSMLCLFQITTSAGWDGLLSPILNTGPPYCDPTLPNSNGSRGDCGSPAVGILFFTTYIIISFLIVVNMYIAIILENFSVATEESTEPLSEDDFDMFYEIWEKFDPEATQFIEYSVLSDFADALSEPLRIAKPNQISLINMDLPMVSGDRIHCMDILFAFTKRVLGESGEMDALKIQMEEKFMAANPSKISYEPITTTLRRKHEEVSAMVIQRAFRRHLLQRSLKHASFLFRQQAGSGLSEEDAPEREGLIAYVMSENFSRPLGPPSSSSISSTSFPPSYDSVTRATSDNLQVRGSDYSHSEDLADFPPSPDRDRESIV

Take `CC[C@H](C)[C@@H]1NC(=O)[C@@H]2CSSC[C@@H]3NC(=O)[C@H](C(C)C)NC(=O)[C@H](CC(C)C)NC(=O)[C@H](CC(N)=O)NC(=O)[C@@H]4CCCN4C(=O)[C@H](CCCNC(=N)N)NC(=O)[C@H](CSSC[C@H](NC(=O)[C@@H](N)CC(=O)O)C(=O)N[C@@H](CC(C)C)C(=O)NCC(=O)N[C@@H](Cc4ccccc4)C(=O)N[C@@H](CCSC)C(=O)N[C@@H](CCCNC(=N)N)C(=O)N[C@@H](CCCCN)C(=O)N2)NC(=O)[C@H](CSSC[C@@H](C(=O)N[C@@H](CCCCN)C(=O)N[C@@H](Cc2ccc(O)cc2)C(=O)N[C@H](C(=O)N[C@@H](Cc2ccccc2)C(=O)N[C@@H](CCC(=O)O)C(N)=O)C(C)C)NC(=O)[C@H](Cc2c[nH]c4ccccc24)NC(=O)[C@H](CCCCN)NC(=O)[C@H](Cc2c[nH]cn2)NC(=O)[C@H]([C@@H](C)O)NC(=O)[C@H](CCCNC(=N)N)NC(=O)[C@H](CO)NC3=O)NC(=O)[C@H](CCCCN)NC(=O)[C@H](CC(=O)O)NC(=O)[C@H](CC(N)=O)NC(=O)[C@H](CC(=O)O)NC(=O)[C@@H]2CCCN2C1=O`: the IC50 is greater than 5 µM.
With `CC[C@H](C)[C@@H]1NC(=O)[C@@H]2CSSC[C@@H]3NC(=O)[C@H](C(C)C)NC(=O)[C@H](CC(C)C)NC(=O)[C@H](CC(N)=O)NC(=O)[C@@H]4CCCN4C(=O)[C@H](CCCNC(=N)N)NC(=O)[C@H](CSSC[C@H](NC(=O)[C@@H](N)CC(=O)O)C(=O)N[C@@H](CC(C)C)C(=O)NCC(=O)N[C@@H](Cc4ccccc4)C(=O)N[C@@H](CCSC)C(=O)N[C@@H](CCCNC(=N)N)C(=O)N[C@@H](CCCCN)C(=O)N2)NC(=O)[C@H](CSSC[C@@H](C(=O)N[C@@H](CCCCN)C(=O)N[C@@H](Cc2ccc(O)cc2)C(=O)N[C@H](C(=O)N[C@@H](Cc2ccccc2)C(N)=O)C(C)C)NC(=O)[C@H](Cc2c[nH]c4ccccc24)NC(=O)[C@H](CCCCN)NC(=O)[C@H](Cc2c[nH]cn2)NC(=O)[C@H]([C@@H](C)O)NC(=O)[C@H](CCCNC(=N)N)NC(=O)[C@H](CO)NC3=O)NC(=O)[C@H](CCC(=O)O)NC(=O)[C@H](CC(=O)O)NC(=O)[C@H](CC(N)=O)NC(=O)[C@H](CC(=O)O)NC(=O)[C@@H]2CCCN2C1=O` (H-DCLGFMRKCIPDNDECCRPNLVCSRTHKWCKYVF-NH2; disulfide 2-17, 9-23, 16-30), the IC50 is greater than 5 µM.
To `CC[C@H](C)[C@@H]1NC(=O)[C@@H]2CSSC[C@@H]3NC(=O)[C@H](C(C)C)NC(=O)[C@H](CC(C)C)NC(=O)[C@H](CC(N)=O)NC(=O)[C@@H]4CCCN4C(=O)[C@H](CCCNC(=N)N)NC(=O)[C@H](CSSC[C@H](NC(=O)[C@@H](N)CC(=O)O)C(=O)N[C@@H](CCCNC(=N)N)C(=O)NCC(=O)N[C@@H](Cc4ccccc4)C(=O)N[C@@H](CCSC)C(=O)N[C@@H](CCCNC(=N)N)C(=O)N[C@@H](CCCCN)C(=O)N2)NC(=O)[C@H](CSSC[C@@H](C(=O)N[C@@H](CCCCN)C(=O)N[C@@H](Cc2ccc(O)cc2)C(=O)N[C@H](C(=O)N[C@@H](Cc2ccccc2)C(N)=O)C(C)C)NC(=O)[C@H](Cc2c[nH]c4ccccc24)NC(=O)[C@H](CCCCN)NC(=O)[C@H](Cc2cnc[nH]2)NC(=O)[C@H]([C@@H](C)O)NC(=O)[C@H](CCCNC(=N)N)NC(=O)[C@H](CO)NC3=O)NC(=O)[C@H](CCCCN)NC(=O)[C@H](CC(=O)O)NC(=O)[C@H](CC(N)=O)NC(=O)[C@H](CC(=O)O)NC(=O)[C@@H]2CCCN2C1=O` (H-DCRGFMRKCIPDNDKCCRPNLVCSRTHKWCKYVF-NH2; disulfide 2-17, 9-23, 16-30) belongs greater than 5 µM.
As for `CC[C@H](C)[C@@H]1NC(=O)[C@@H]2CSSC[C@@H]3NC(=O)[C@H](C(C)C)NC(=O)[C@H](CC(C)C)NC(=O)[C@H](CC(N)=O)NC(=O)[C@@H]4CCCN4C(=O)[C@H](CCCNC(=N)N)NC(=O)[C@H](CSSC[C@H](NC(=O)[C@@H](N)CC(=O)O)C(=O)N[C@@H](CC(C)C)C(=O)NCC(=O)N[C@@H](Cc4ccccc4)C(=O)N[C@@H](CCSC)C(=O)N[C@@H](CCCNC(=N)N)C(=O)N[C@@H](CCCCN)C(=O)N2)NC(=O)[C@H](CSSC[C@@H](C(=O)N[C@@H](CCCCN)C(=O)N[C@@H](Cc2ccc(O)cc2)C(=O)N[C@H](C(=O)N[C@@H](Cc2ccccc2)C(N)=O)C(C)C)NC(=O)[C@H](Cc2c[nH]c4ccccc24)NC(=O)[C@H](CCCCN)NC(=O)[C@H](Cc2cnc[nH]2)NC(=O)[C@H]([C@@H](C)O)NC(=O)[C@H](CCCNC(=N)N)NC(=O)[C@H](CO)NC3=O)NC(=O)[C@H](CCCCN)NC(=O)[C@H](CC(=O)O)NC(=O)[C@H](CC(N)=O)NC(=O)[C@H](CCCNC(=N)N)NC(=O)[C@@H]2CCCN2C1=O` (H-DCLGFMRKCIPRNDKCCRPNLVCSRTHKWCKYVF-NH2; disulfide 2-17, 9-23, 16-30), the half-maximal inhibitory concentration (IC50) is greater than 4.8 µM.
For the compound `CSCC[C@@H]1NC(=O)[C@H](Cc2ccccc2)NC(=O)CNC(=O)[C@H](CC(C)C)NC(=O)[C@@H](NC(=O)[C@@H](N)CC(=O)O)CSSC[C@@H]2NC(=O)[C@@H]3CSSC[C@@H](C(=O)N[C@@H](CCCCN)C(=O)N[C@@H](Cc4ccc(O)cc4)C(=O)N[C@H](C(=O)N[C@@H](Cc4ccccc4)C(N)=O)C(C)C)NC(=O)[C@H](Cc4c[nH]c5ccccc45)NC(=O)[C@H](CCCCN)NC(=O)[C@H](Cc4cnc[nH]4)NC(=O)[C@H]([C@@H](C)O)NC(=O)[C@H](CCCNC(=N)N)NC(=O)[C@H](CO)NC(=O)[C@H](CSSC[C@H](NC(=O)[C@H](CCCCN)NC(=O)[C@H](CCCNC(=N)N)NC1=O)C(=O)N[C@@H](Cc1ccccn1)C(=O)N1CCC[C@H]1C(=O)N[C@@H](CC(=O)O)C(=O)N[C@@H](CC(N)=O)C(=O)N[C@@H](CC(=O)O)C(=O)N[C@@H](CCCCN)C(=O)N3)NC(=O)[C@H](C(C)C)NC(=O)[C@H](CC(C)C)NC(=O)[C@H](CC(N)=O)NC(=O)[C@@H]1CCCN1C(=O)[C@H](CCCNC(=N)N)NC2=O`, the concentration for half-maximal inhibition (IC50) was greater than 5 µM.
Regarding `CC[C@H](C)[C@@H]1NC(=O)[C@@H]2CSSC[C@@H]3NC(=O)[C@H](C(C)C)NC(=O)[C@H](CC(C)C)NC(=O)[C@H](CC(N)=O)NC(=O)[C@@H]4CCCN4C(=O)[C@H](CCCNC(=N)N)NC(=O)[C@H](CSSC[C@H](NC(=O)[C@@H](N)CC(=O)O)C(=O)N[C@@H](CC(C)C)C(=O)NCC(=O)N[C@@H](Cc4ccccc4)C(=O)N[C@@H](Cc4cccc5ccccc45)C(=O)N[C@@H](CCCNC(=N)N)C(=O)N[C@@H](CCCCN)C(=O)N2)NC(=O)[C@H](CSSC[C@@H](C(=O)N[C@@H](CCCCN)C(=O)N[C@@H](Cc2ccc(O)cc2)C(=O)N[C@H](C(=O)N[C@@H](Cc2ccccc2)C(N)=O)C(C)C)NC(=O)[C@H](Cc2c[nH]c4ccccc24)NC(=O)[C@H](CCCCN)NC(=O)[C@H](Cc2cnc[nH]2)NC(=O)[C@H]([C@@H](C)O)NC(=O)[C@H](CCCNC(=N)N)NC(=O)[C@H](CO)NC3=O)NC(=O)[C@H](CCCCN)NC(=O)[C@H](CC(=O)O)NC(=O)[C@H](CC(N)=O)NC(=O)[C@H](CC(=O)O)NC(=O)[C@@H]2CCCN2C1=O`, the half-inhibitory concentration (IC50) was determined as 2.3 µM.
To `CC[C@H](C)[C@@H]1NC(=O)[C@@H]2CSSC[C@@H]3NC(=O)[C@H](C(C)C)NC(=O)[C@H](CC(C)C)NC(=O)[C@H](CCCNC(=N)N)NC(=O)[C@@H]4CCCN4C(=O)[C@H](CCCNC(=N)N)NC(=O)[C@H](CSSC[C@H](NC(=O)[C@@H](N)CC(=O)O)C(=O)N[C@@H](CC(C)C)C(=O)NCC(=O)N[C@@H](Cc4ccccc4)C(=O)N[C@@H](CCSC)C(=O)N[C@@H](CCCNC(=N)N)C(=O)N[C@@H](CCCCN)C(=O)N2)NC(=O)[C@H](CSSC[C@@H](C(=O)N[C@@H](CCCCN)C(=O)N[C@@H](Cc2ccc(O)cc2)C(=O)N[C@H](C(=O)N[C@@H](Cc2ccccc2)C(N)=O)C(C)C)NC(=O)[C@H](Cc2c[nH]c4ccccc24)NC(=O)[C@H](CCCCN)NC(=O)[C@H](Cc2cnc[nH]2)NC(=O)[C@H]([C@@H](C)O)NC(=O)[C@H](CCCNC(=N)N)NC(=O)[C@H](CO)NC3=O)NC(=O)[C@H](CCCCN)NC(=O)[C@H](CC(=O)O)NC(=O)[C@H](CC(N)=O)NC(=O)[C@H](CC(=O)O)NC(=O)[C@@H]2CCCN2C1=O` (H-DCLGFMRKCIPDNDKCCRPRLVCSRTHKWCKYVF-NH2; disulfide 2-17, 9-23, 16-30) belongs greater than 5 µM.
To `CC[C@H](C)[C@@H]1NC(=O)[C@@H]2CSSC[C@@H]3NC(=O)[C@H](C(C)C)NC(=O)[C@H](CC(C)C)NC(=O)[C@H](CC(N)=O)NC(=O)[C@@H]4CCCN4C(=O)[C@H](CCCNC(=N)N)NC(=O)[C@H](CSSC[C@H](NC(=O)[C@@H](N)CC(=O)O)C(=O)N[C@@H](CC(C)C)C(=O)NCC(=O)N[C@@H](Cc4ccccc4)C(=O)N[C@@H](CCSC)C(=O)N[C@@H](CCCNC(=N)N)C(=O)N[C@@H](CCCCN)C(=O)N2)NC(=O)[C@H](CSSC[C@@H](C(=O)N[C@@H](CCCCN)C(=O)N[C@@H](Cc2ccc(O)cc2)C(=O)N[C@H](C(=O)N[C@@H](Cc2ccccc2)C(N)=O)C(C)C)NC(=O)[C@H](Cc2c[nH]c4ccccc24)NC(=O)[C@H](CCCCN)NC(=O)[C@H](CCCCN)NC(=O)[C@H]([C@@H](C)O)NC(=O)[C@H](CCCNC(=N)N)NC(=O)[C@H](CO)NC3=O)NC(=O)[C@H](CCCCN)NC(=O)[C@H](CC(=O)O)NC(=O)[C@H](CC(N)=O)NC(=O)[C@H](CC(=O)O)NC(=O)[C@@H]2CCCN2C1=O` (H-DCLGFMRKCIPDNDKCCRPNLVCSRTKKWCKYVF-NH2; disulfide 2-17, 9-23, 16-30) belongs greater than 5 µM.
Next, `CC[C@H](C)[C@@H]1NC(=O)[C@@H]2CSSC[C@@H]3NC(=O)[C@H](C(C)C)NC(=O)[C@H](CC(C)C)NC(=O)[C@H](CC(N)=O)NC(=O)[C@@H]4CCCN4C(=O)[C@H](CCCNC(=N)N)NC(=O)[C@H](CSSC[C@H](NC(=O)[C@@H](N)CC(=O)O)C(=O)N[C@@H](CC(C)C)C(=O)NCC(=O)N[C@@H](Cc4ccccc4)C(=O)N[C@@H](CCSC)C(=O)N[C@@H](CCCNC(=N)N)C(=O)N[C@@H](CCCCN)C(=O)N2)NC(=O)[C@H](CSSC[C@@H](C(=O)N[C@@H](CCCCN)C(=O)N[C@@H](Cc2ccc(O)cc2)C(=O)N[C@@H](CCCNC(=N)N)C(=O)N[C@@H](Cc2ccccc2)C(N)=O)NC(=O)[C@H](Cc2c[nH]c4ccccc24)NC(=O)[C@H](CCCCN)NC(=O)[C@H](Cc2cnc[nH]2)NC(=O)[C@H]([C@@H](C)O)NC(=O)[C@H](CCCNC(=N)N)NC(=O)[C@H](CO)NC3=O)NC(=O)[C@H](CCCCN)NC(=O)[C@H](CC(=O)O)NC(=O)[C@H](CC(N)=O)NC(=O)[C@H](CC(=O)O)NC(=O)[C@@H]2CCCN2C1=O` (H-DCLGFMRKCIPDNDKCCRPNLVCSRTHKWCKYRF-NH2; disulfide 2-17, 9-23, 16-30): greater than 5 µM.
